Measured values from ChEMBL document CHEMBL3286203, “Reactive oxygen species (ROS) inducible DNA cross-linking agents and their effect on cancer cells and normal lymphocytes” (J Med Chem, 2014).
Activity calls are given as the source filed them. The calls are words filed in the database; no cut-off is given here.

Legend:
SNB-19 = test: Cytotoxicity against human SNB19 cells assessed as growth inhibition at 10 uM after 48 hrs by SRB assay; format: functional, cell-based
Outline: (§1)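 NCI-60 DTP human tumour line screen. Cells grown in RPMI 1640 with 5% fetal bovine serum and 2 mM L-glutamine, plated at 5000–40 000 cells/well according to doubling time. Single dose of 10 μM for 48 h at 37 °C, 5% CO2, 95% air, 100% humidity, two plates per line. Read-out is growth percent.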

SNB-75 = test: Cytotoxicity against human SNB75 cells assessed as growth inhibition at 10 uM after 48 hrs by SRB assay; format: functional, cell-based; outline: as §1
SK-MEL-2 = test: Cytotoxicity against human SK-MEL-2 cells assessed as growth inhibition at 10 uM after 48 hrs by SRB assay; format: functional, cell-based
Outline: (§2)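 Single-dose screen run by the NCI Developmental Therapeutics Program (NCI-60). Cells were grown in RPMI 1640 with 5% fetal bovine serum and 2 mM L-glutamine. They were plated at 5000–40 000 cells/well, depending on doubling time. Each line was run in two plates and exposed to 10 μM drug for 48 h at 37 °C, 5% CO2, 100% humidity. Read-out was growth percent.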

SK-MEL-5 = test: Cytotoxicity against human SK-MEL-5 cells assessed as growth inhibition at 10 uM after 48 hrs by SRB assay; format: functional, cell-based; outline: as §2
OVCAR-3 = test: Cytotoxicity against human OVCAR3 cells assessed as growth inhibition at 10 uM after 48 hrs by SRB assay; format: functional, cell-based; outline: as §2
OVCAR-5 = test: Cytotoxicity against human OVCAR5 cells assessed as growth inhibition at 10 uM after 48 hrs by SRB assay; format: functional, cell-based; outline: as §2
NCI/ADR-RES = test: Cytotoxicity against human NCI-ADR-RES cells assessed as growth inhibition at 10 uM after 48 hrs by SRB assay; format: functional, cell-based; outline: as §2
A498 = test: Cytotoxicity against human A498 cells assessed as growth inhibition at 10 uM after 48 hrs by SRB assay; format: functional, cell-based
Outline: (§3)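 NCI DTP 60-cell-line screen run at the NCI. Cells were grown in RPMI 1640 with 5% FBS and 2 mM L-glutamine. They were seeded at 5000–40 000 cells/well depending on doubling time and grown in two plates per line. Each was exposed to a single 10 μM dose for 48 h at 37 °C, 5% CO2, 95% air, 100% humidity. Read-out was percent growth.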

CAKI-1 = test: Cytotoxicity against human Caki1 cells assessed as growth inhibition at 10 uM after 48 hrs by SRB assay; format: functional, cell-based; outline: as §3
TK-10 = test: Cytotoxicity against human TK10 cells assessed as growth inhibition at 10 uM after 48 hrs by SRB assay; format: functional, cell-based; outline: as §1
PC-3 = test: Cytotoxicity against human PC3 cells assessed as growth inhibition at 10 uM after 48 hrs by SRB assay; format: functional, cell-based; outline: as §2
DU-145 = test: Cytotoxicity against human DU145 cells assessed as growth inhibition at 10 uM after 48 hrs by SRB assay; format: functional, cell-based; outline: as §3
MCF7 [1] = test: Cytotoxicity against human MCF7 cells assessed as growth inhibition at 10 uM after 48 hrs by SRB assay; format: functional, cell-based; outline: as §2
Hs-578T = test: Cytotoxicity against human Hs578T cells assessed as growth inhibition at 10 uM after 48 hrs by SRB assay; format: functional, cell-based; outline: as §3
T47D = test: Cytotoxicity against human T47D cells assessed as growth inhibition at 10 uM after 48 hrs by SRB assay; format: functional, cell-based; outline: as §1
NCI-H226 = test: Cytotoxicity against human NCI-H226 cells assessed as growth inhibition at 10 uM after 48 hrs by SRB assay; format: functional, cell-based; outline: as §2
NCI-H322M = test: Cytotoxicity against human NCI-H322M cells assessed as growth inhibition at 10 uM after 48 hrs by SRB assay; format: functional, cell-based; outline: as §2
NCI-H460 = test: Cytotoxicity against human NCI-H460 cells assessed as growth inhibition at 10 uM after 48 hrs by SRB assay; format: functional, cell-based; outline: as §2
COLO 205 = test: Cytotoxicity against human COLO205 cells assessed as growth inhibition at 10 uM after 48 hrs by SRB assay; format: functional, cell-based; outline: as §3
HCT-15 = test: Cytotoxicity against human HCT15 cells assessed as growth inhibition at 10 uM after 48 hrs by SRB assay; format: functional, cell-based; outline: as §3
SW-620 = test: Cytotoxicity against human SW620 cells assessed as growth inhibition at 10 uM after 48 hrs by SRB assay; format: functional, cell-based; outline: as §1
SF-268 = test: Cytotoxicity against human SF268 cells assessed as growth inhibition at 10 uM after 48 hrs by SRB assay; format: functional, cell-based; outline: as §2
[2] = Induction of [32P]-labeled 49-mer oligonucleotide duplex DNA 12 with GNC sequence at terminus (unknown origin) interstrand cross-linking at 1 mM after 16 hrs by PAGE
Outline: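 32P-labelled 12a (1.0 μM) annealed with 1.5 equiv of 12b in 10 mM potassium phosphate pH 7 / 100 mM NaCl (65 °C for 3 min, then slow cooling). Duplex incubated with compound (final 1 μM–5 mM), with or without H2O2, in NaCl and potassium phosphate pH 8 at room temperature for 16 h. Quenched in formamide; 20% denaturing PAGE.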

A549 [3] = test: Cytotoxicity against human A549 cells assessed as growth inhibition at 10 uM after 48 hrs by SRB assay; format: functional, cell-based; outline: as §3
RPMI-8226 = test: Cytotoxicity against human RPMI8226 cells assessed as growth inhibition at 10 uM after 48 hrs by SRB assay; format: functional, cell-based; outline: as §2
HOP-62 = test: Cytotoxicity against human HOP62 cells after 48 hrs by SRB assay; format: functional; conditions: HOP-62, 48 h
Outline: (§4)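 GI50 was determined in the NCI Developmental Therapeutics Program in vitro 60-line cancer screen. Tumour lines were maintained in RPMI 1640 containing 5% FBS and 2 mM L-glutamine. Cells were inoculated at 5000–40 000 cells/well according to each line's doubling time before drug exposure.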

SF-539 = test: Cytotoxicity against human SF539 cells after 48 hrs by SRB assay; format: functional; conditions: SF-539, 48 h
Outline: (§5)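 GI50 from the NCI Developmental Therapeutics Program in vitro human tumor cell screen. Cell lines were maintained in RPMI 1640 with 5% fetal bovine serum and 2 mM L-glutamine. They were seeded at 5000–40 000 cells/well, depending on each line's doubling time, then exposed to drug for 48 h at 37 °C, 5% CO2.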

[4] = Cytotoxicity against human OVCAR4 cells after 48 hrs by SRB assay; format: functional; conditions: OVCAR-4, 48 h; outline: as §5
[5] = Cytotoxicity against human OVCAR5 cells after 48 hrs by SRB assay; format: functional; conditions: OVCAR-5, 48 h; outline: as §5
[6] = Cytotoxicity against human OVCAR8 cells after 48 hrs by SRB assay; format: functional; conditions: OVCAR-8, 48 h; outline: as §5
MCF7 [7] = test: Cytotoxicity against human MCF7 cells after 48 hrs by SRB assay; format: functional; conditions: MCF7, 48 h; outline: as §4
CCRF-CEM = test: Cytotoxicity against human CCRF-CEM cells after 48 hrs by SRB assay; format: functional; outline: as §4
HL-60(TB) = test: Cytotoxicity against human HL-60(TB) cells after 48 hrs by SRB assay; format: functional; conditions: HL-60, 48 h; outline: as §4
A549 [8] = test: Cytotoxicity against human A549 cells after 48 hrs by SRB assay; format: functional; conditions: A549, 48 h; outline: as §4

Row | Compound | growth inhibition (GI) (SNB-19) | growth inhibition (GI) (SNB-75) | growth inhibition (GI) (SK-MEL-2) | growth inhibition (GI) (SK-MEL-5) | growth inhibition (GI) (OVCAR-3) | growth inhibition (GI) (OVCAR-5) | growth inhibition (GI) (NCI/ADR-RES) | growth inhibition (GI) (A498) | growth inhibition (GI) (CAKI-1) | growth inhibition (GI) (TK-10) | growth inhibition (GI) (PC-3) | growth inhibition (GI) (DU-145) | growth inhibition (GI) (MCF7 [1]) | growth inhibition (GI) (Hs-578T) | growth inhibition (GI) (T47D) | growth inhibition (GI) (NCI-H226) | growth inhibition (GI) (NCI-H322M) | growth inhibition (GI) (NCI-H460) | growth inhibition (GI) (COLO 205) | growth inhibition (GI) (HCT-15) | other results
1 | CC1(C)OB(c2ccc(COC(=O)N(CCCl)CCCl)cc2)OC1(C)C | inactive | inactive | inactive | inactive | inactive | inactive | inactive | inactive | inactive | inactive | inactive | inactive | inactive | inactive | inactive | inactive | inactive | inactive | inactive | inactive | growth inhibition (GI) (SW-620): inactive; growth inhibition (GI) (SF-268): inactive; Activity [2]: inactive; growth inhibition (GI) (A549 [3]): inactive; growth inhibition (GI) (RPMI-8226): inactive
2 | CC1(C)OB(c2ccc(N(CCCl)CCCl)cc2)OC1(C)C | Active | Active | Active | Active | Active | Active | Active | Active | Active | Active | Active | Active | Active | Active | Active | Active | Active | Active | Active | Active | GI50 (HOP-62): 10.9 µM; GI50 (SF-539): 5.7 µM; GI50 [4]: 17.4 µM; GI50 [5]: 21.6 µM; GI50 [6]: 7.83 µM; GI50 (MCF7 [7]): 4.12 µM; growth inhibition (GI) (SW-620): Active; growth inhibition (GI) (SF-268): Active; Activity [2]: inactive; growth inhibition (GI) (A549 [3]): Active; growth inhibition (GI) (RPMI-8226): Active; GI50 (CCRF-CEM): 3.34 µM; GI50 (HL-60(TB)): 4.66 µM; GI50 (A549 [8]): 2.69 µM
